By pIC50 is commonly meant the IC50 on a negative log10 scale, so that one unit is a factor of ten.

Each structure is given as a SMILES string. pIC50: −log10 of the molar value. Bounds are passed on as bounds.

The assay concerns the target Protein farnesyltransferase (Rattus norvegicus, UniProt Q02293+Q04631). The assay can be described thus: Inhibitory concentration against rat brain farnesyltransferase. Summed up: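 Rat brain FTase (40-fold purified), pH 7.4, in 30 mM potassium phosphate, 5 mM phosphate plus 50 mM Hepes, or 50 mM Hepes. Buffer also held 7 mM DTT, 1.2 mM MgCl2 and protease inhibitors. Final substrates were 0.12 μM [1-3H]FPP and 0.1 μM biotinyl-aminoheptanoyl-TKCVIM, with inhibitor varied from DMSO stock. Reaction ran 30 min at 37 °C, was stopped with streptavidin beads, and was counted by scintillation proximity. Generally n = 2.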

Compound `C[C@H](NC(=O)[C@@H](Cc1c[nH]c2ccccc12)NC(=O)[C@H](NC(=O)[C@@H](Cc1ccc(OCc2ccccc2)cc1)NC(=O)[C@@H](Cc1cnc[nH]1)NC(=O)OCc1ccccc1)[C@@H](C)OCc1ccccc1)C(N)=O` showed a pIC50 of 7.82.
`C[C@H](NC(=O)[C@@H](Cc1c[nH]c2ccccc12)NC(=O)[C@H](COCc1ccccc1)NC(=O)[C@@H](Cc1ccc(OCc2ccccc2)cc1)NC(=O)[C@@H](Cc1cnc[nH]1)NC(=O)OCc1ccccc1)C(N)=O` showed a pIC50 of 4.89.
As for `CC(NC(=O)[C@@H](Cc1ccc(OCc2ccccc2)cc1)NC(=O)[C@@H](Cc1c[nH]cn1)NC(=O)OCc1ccccc1)C(=O)N[C@H](Cc1c[nH]c2ccccc12)C(=O)N[C@@H](C)C(N)=O` (stereo not given in full), the figure is 5.96.
To `C[C@H](NC(=O)[C@@H](Cc1c[nH]c2ccccc12)NC(=O)[C@@H](CSCc1ccccc1)NC(=O)[C@@H](Cc1ccc(OCc2ccccc2)cc1)NC(=O)[C@@H](Cc1cnc[nH]1)NC(=O)OCc1ccccc1)C(N)=O` belongs 7.82; to `C[C@@H](NC(=O)[C@H](Cc1c[nH]c2ccccc12)NC(=O)[C@H](COCc1ccccc1)NC(=O)[C@@H](Cc1ccccc1)NC(=O)[C@H](Cc1cnc[nH]1)NC(=O)OCc1ccccc1)C(N)=O` (stereo in doubt), 7.10; to `C[C@H](NC(=O)[C@@H](Cc1c[nH]c2ccccc12)NC(=O)[C@@H](COCc1ccccc1)NC(=O)[C@@H](Cc1ccc(OCc2ccccc2)cc1)NC(=O)[C@@H](Cc1c[nH]cn1)NC(=O)OC1CCCCC1)C(N)=O`, 5.42.
As for `C[C@@H](NC(=O)[C@H](Cc1c[nH]c2ccccc12)NC(=O)[C@H](COCc1ccccc1)NC(=O)[C@H](Cc1ccccc1)NC(=O)[C@H](Cc1c[nH]cn1)NC(=O)OCc1ccccc1)C(N)=O` (single isomer, unassigned), the figure is 8.05; as for `C[C@H](NC(=O)[C@@H](Cc1c[nH]c2ccccc12)NC(=O)[C@@H](COCc1ccccc1)NC(=O)[C@H](CC(=O)O)NC(=O)[C@@H](Cc1c[nH]cn1)NC(=O)OCc1ccccc1)C(N)=O`, 7.42.
With `C[C@H](NC(=O)[C@@H](Cc1c[nH]c2ccccc12)NC(=O)[C@@H](COCc1ccccc1)NC(=O)C(CCC(N)=O)NC(=O)[C@@H](Cc1cnc[nH]1)NC(=O)OCc1ccccc1)C(N)=O` (stereo not given in full), the pIC50 was 7.27.
To `C[C@H](NC(=O)[C@@H](Cc1c[nH]c2ccccc12)NC(=O)[C@@H](COCc1ccccc1)NC(=O)[C@@H](Cc1ccc(OCc2ccccc2)cc1)NC(=O)C(Cc1ccccc1)NC(=O)OCc1ccccc1)C(N)=O` (stereo not given in full) belongs below 4.70; to `C[C@H](NC(=O)[C@@H](Cc1c[nH]c2ccccc12)NC(=O)[C@@H](COCc1ccccc1)NC(=O)C(CCC(=O)O)NC(=O)[C@@H](Cc1c[nH]cn1)NC(=O)OCc1ccccc1)C(N)=O` (stereo not given in full), 7.74.
`C[C@H](NC(=O)[C@@H](Cc1c[nH]c2ccccc12)NC(=O)[C@@H](CS)NC(=O)[C@@H](Cc1ccc(OCc2ccccc2)cc1)NC(=O)[C@@H](Cc1cnc[nH]1)NC(=O)OCc1ccccc1)C(N)=O` had a pIC50 of 8.40.
As to `C[C@H](NC(=O)C(Cc1ccccc1)NC(=O)[C@@H](COCc1ccccc1)NC(=O)[C@@H](Cc1ccc(OCc2ccccc2)cc1)NC(=O)[C@@H](Cc1cnc[nH]1)NC(=O)OCc1ccccc1)C(N)=O` (stereo not given in full), the pIC50 was 5.60.
`C[C@H](NC(=O)[C@@H](Cc1c[nH]c2ccccc12)NC(=O)[C@@H](COCc1ccccc1)NC(=O)[C@H](CS)NC(=O)[C@@H](Cc1c[nH]cn1)NC(=O)OCc1ccccc1)C(N)=O`: the pIC50 is 5.31.
To `C[C@H](NC(=O)[C@@H](Cc1c[nH]c2ccccc12)NC(=O)[C@@H](COCc1ccccc1)NC(=O)C(CCCCN)NC(=O)[C@@H](Cc1cnc[nH]1)NC(=O)OCc1ccccc1)C(N)=O` (stereo not given in full) belongs 5.72; to `C[C@H](NC(=O)[C@@H](Cc1c[nH]c2ccccc12)NC(=O)[C@@H](COCc1ccccc1)NC(=O)[C@H](C)NC(=O)[C@@H](Cc1c[nH]cn1)NC(=O)OCc1ccccc1)C(N)=O`, 6.00; to `C[C@H](NC(=O)[C@@H](Cc1c[nH]c2ccccc12)NC(=O)C(Cc1ccccc1)NC(=O)[C@@H](Cc1ccc(OCc2ccccc2)cc1)NC(=O)[C@@H](Cc1c[nH]cn1)NC(=O)OCc1ccccc1)C(N)=O` (stereo not given in full), 6.89.
As to `CC(=O)N[C@H](Cc1cnc[nH]1)C(=O)N[C@H](Cc1ccc(OCc2ccccc2)cc1)C(=O)N[C@H](COCc1ccccc1)C(=O)N[C@H](Cc1c[nH]c2ccccc12)C(=O)N[C@@H](C)C(N)=O`, the pIC50 is 5.00.
As for `COC(=O)[C@H](C)NC(=O)[C@@H](Cc1c[nH]c2ccccc12)NC(=O)[C@@H](COCc1ccccc1)NC(=O)[C@@H](Cc1ccc(OCc2ccccc2)cc1)NC(=O)[C@@H](Cc1cnc[nH]1)NC(=O)OCc1ccccc1`, the figure is 7.32; as for `CC(NC(=O)[C@@H](COCc1ccccc1)NC(=O)[C@@H](Cc1ccc(OCc2ccccc2)cc1)NC(=O)[C@@H](Cc1cnc[nH]1)NC(=O)OCc1ccccc1)C(=O)N[C@@H](C)C(N)=O` (stereo not given in full), 6.60; as for `C[C@H](NC(=O)[C@H](Cc1c[nH]c2ccccc12)NC(=O)[C@@H](COCc1ccccc1)NC(=O)[C@@H](Cc1ccc(OCc2ccccc2)cc1)NC(=O)[C@@H](Cc1cnc[nH]1)NC(=O)OCc1ccccc1)C(N)=O`, 5.06.
To `C[C@H](NC(=O)[C@@H](Cc1c[nH]c2ccccc12)NC(=O)[C@@H](COCc1ccccc1)NC(=O)[C@@H](Cc1ccc(OCc2ccccc2)cc1)NC(=O)[C@H](N)Cc1cnc[nH]1)C(N)=O` belongs 5.35; to `C[C@H](NC(=O)[C@@H](Cc1c[nH]c2ccccc12)NC(=O)[C@@H](COCc1ccccc1)NC(=O)[C@@H](Cc1ccc(OCc2ccccc2)cc1)NC(=O)C(CS)NC(=O)OCc1ccccc1)C(N)=O` (stereo not given in full), 6.77.
As for `C[C@H](NC(=O)[C@@H](Cc1c[nH]c2ccccc12)NC(=O)[C@@H](COCc1ccccc1)NC(=O)[C@@H](Cc1ccc(OCc2ccccc2)cc1)NC(=O)[C@@H](Cc1c[nH]cn1)NC(=O)OCc1ccccc1)C(=O)O`, the figure is 7.32.
For the compound `C[C@H](NC(=O)[C@@H](Cc1c[nH]c2ccccc12)NC(=O)[C@@H](COCc1ccccc1)NC(=O)C(CC1CCCCC1)NC(=O)[C@@H](Cc1cnc[nH]1)NC(=O)OCc1ccccc1)C(N)=O` (stereo not given in full), the pIC50 is 7.18.
To `C[C@H](NC(=O)[C@@H](Cc1c[nH]c2ccccc12)NC(=O)[C@@H](COCc1ccccc1)NC(=O)[C@@H](Cc1ccc(OCc2ccccc2)cc1)NC(=O)C(Cc1c[nH]cn1)NC(=O)OCc1ccccc1)C(N)=O` (stereo not given in full) belongs 7.09.
`C[C@H](NC(=O)[C@@H](Cc1c[nH]c2ccccc12)NC(=O)[C@@H](COCc1ccccc1)NC(=O)[C@@H](CCc1ccccc1)NC(=O)[C@@H](Cc1c[nH]cn1)NC(=O)OCc1ccccc1)C(N)=O` showed a pIC50 of 7.74.
To `C[C@H](NC(=O)[C@@H](Cc1c[nH]c2ccccc12)NC(=O)[C@@H](CO)NC(=O)[C@@H](Cc1ccc(OCc2ccccc2)cc1)NC(=O)[C@@H](Cc1cnc[nH]1)NC(=O)OCc1ccccc1)C(N)=O` belongs 5.74; to `C[C@H](NC(=O)[C@@H](Cc1c[nH]c2ccccc12)NC(=O)[C@@H](COCc1ccccc1)NC(=O)[C@@H](Cc1ccc(OCc2ccccc2)cc1)NC(=O)[C@@H](Cc1c[nH]cn1)NC(=O)[C@@H]1CCC(=O)N1)C(N)=O`, below 4.70; to `C[C@H](NC(=O)[C@@H](Cc1c[nH]c2ccccc12)NC(=O)[C@@H](COCc1ccccc1)NC(=O)[C@@H](Cc1ccc(OCc2ccccc2)cc1)NC(=O)[C@@H](Cc1cnc[nH]1)NC(=O)OCC1c2ccccc2-c2ccccc21)C(N)=O`, 5.80.
For the compound `C[C@H](NC(=O)[C@@H](Cc1c[nH]c2ccccc12)NC(=O)[C@@H](COCc1ccccc1)NC(=O)[C@@H](Cc1ccc(OCc2ccccc2)cc1)NC(=O)[C@H](Cc1cnc[nH]1)NC(=O)OCc1ccccc1)C(N)=O`, the pIC50 is 7.46.
To `CC(NC(=O)[C@@H](Cc1c[nH]c2ccccc12)NC(=O)[C@@H](COCc1ccccc1)NC(=O)[C@@H](Cc1ccc(OCc2ccccc2)cc1)NC(=O)[C@@H](Cc1c[nH]cn1)NC(=O)OCc1ccccc1)C(N)=O` (stereo not given in full) belongs 8.07.
To `C[C@H](NC(=O)[C@@H](Cc1c[nH]c2ccccc12)NC(=O)[C@@H](CCC(=O)O)NC(=O)[C@@H](Cc1ccc(OCc2ccccc2)cc1)NC(=O)[C@@H](Cc1c[nH]cn1)NC(=O)OCc1ccccc1)C(N)=O` belongs 6.70.
As for `C[C@H](NC(=O)[C@@H](Cc1c[nH]c2ccccc12)NC(=O)[C@@H](COCc1ccccc1)NC(=O)[C@@H](Cc1ccc(OCc2ccccc2)cc1)NC(=O)[C@@H](Cc1cnc[nH]1)NC(=O)OCc1ccccc1)C(=O)NN`, the figure is 7.19.
`C[C@@H](NC(=O)[C@H](Cc1c[nH]c2ccccc12)NC(=O)[C@H](COCc1ccccc1)NC(=O)[C@@H](Cc1ccc(O)cc1)NC(=O)[C@H](Cc1cnc[nH]1)NC(=O)OCc1ccccc1)C(N)=O` (stereo in doubt) showed a pIC50 of 6.77.
Compound `CCNC(=O)[C@H](C)NC(=O)[C@@H](Cc1c[nH]c2ccccc12)NC(=O)[C@@H](COCc1ccccc1)NC(=O)[C@@H](Cc1ccc(OCc2ccccc2)cc1)NC(=O)[C@@H](Cc1c[nH]cn1)NC(=O)OCc1ccccc1` had a pIC50 of 6.77.
In turn, `C[C@H](NC(=O)[C@@H](Cc1c[nH]c2ccccc12)NC(=O)[C@@H](COCc1ccccc1)NC(=O)[C@@H](Cc1ccc(OCc2ccccc2)cc1)NC(=O)C(N)CCCNC(=O)OCc1ccccc1)C(N)=O` (stereo not given in full) had a pIC50 of 5.33.
`C[C@H](NC(=O)[C@@H](Cc1c[nH]c2ccccc12)NC(=O)[C@@H](COCc1ccccc1)NC(=O)[C@@H](Cc1ccc(OCc2ccccc2)cc1)NC(=O)C(Cc1c[nH]c2ccccc12)NC(=O)OCc1ccccc1)C(N)=O` (stereo not given in full) showed a pIC50 below 4.70.
To `C[C@H](NC(=O)[C@@H](Cc1c[nH]c2ccccc12)NC(=O)[C@@H](COCc1ccccc1)NC(=O)[C@@H](Cc1ccc(OCc2ccccc2)cc1)NC(=O)[C@@H](Cc1cnc[nH]1)NC(=O)OC1CCC1)C(N)=O` belongs 5.49; to `CC(NC(=O)OCc1ccccc1)C(=O)N[C@H](Cc1ccc(OCc2ccccc2)cc1)C(=O)N[C@H](COCc1ccccc1)C(=O)N[C@H](Cc1c[nH]c2ccccc12)C(=O)N[C@@H](C)C(N)=O` (stereo not given in full), below 4.70.

The values are drawn from ChEMBL document CHEMBL1130162, “Structure-activity relationships of cysteine-lacking pentapeptide derivatives that inhibit ras farnesyltransferase” (J Med Chem, 1997).
